Results published in ChEMBL document CHEMBL1909531, “Mitochondrial respiration inhibitors suppress protein translation and hypoxic signaling via the hyperphosphorylation and inactivation of translation initiation factor eIF2α and elongation factor eEF2” (J Nat Prod, 2011).
Active and inactive are the calls of the source. The calls are words filed in the database; no cut-off is given here.

Key:
T47D [1] = assay: Inhibition of HIF1beta protein accumulation under hypoxic condition in human T47D cells at 3 uM after 4 hrs by Western blot analysis; format: functional, cell-based
PC-3 = assay: Antiproliferative activity against human PC3 cells assessed as cell viability by SRB assay; format: functional, cell-based
How it was run: (§1)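 Cells grown in DMEM/F12 with 10% FBS, penicillin and streptomycin; 96-well viability assay, 2-day or 6-day exposure, with medium (5% FBS) and compound renewed after 3 days in the 6-day study. Read by optical density; % inhibition = [1 − (ODtreated/ODcontrol)] × 100 versus medium control.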

T47D [2] = assay: Inhibition of cellular respiration in human T47D cells at 0.3 uM in presence of complex 4 substrate TMPD/ascorbate; format: functional, cell-based
T47D [3] = assay: Inhibition of cellular respiration in human T47D cells at 0.3 uM by oxygen consumption assay in presence of complex 1 substrate malate and pyruvate; format: functional, cell-based
How it was run: (§2)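 Permeabilized T47D cells, oxygen consumption measured by Clark-type electrode. Complex I respiration started with malate plus pyruvate; succinate added as complex II substrate.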

T47D [4] = assay: Inhibition of cellular respiration in human T47D cells at 0.3 uM by oxygen consumption assay in presence of complex 3 substrate antimycin A; format: functional, cell-based
T47D [5] = assay: Ratio of IC50 for 1, 10-phenanthroline-induced HIF1 activation in human T47D cells to IC50 for hypoxia-induced HIF1 activation in human T47D cells; format: cell-based
T47D [6] = assay: Antiproliferative activity against human T47D cells assessed as cell viability by SRB assay; format: functional, cell-based; how it was run: as §1
MDA-MB-231 [7] = assay: Reduction in ATP level in human MDA-MB-231 cells after 72 hrs by HPLC-UV analysis; format: functional, cell-based
How it was run: (§3)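 5 × 10^5 cells per well seeded in DMEM/F12 with 10% FBS. After 24 h, half the medium replaced with serum-free DMEM/F12 containing compound. After exposure, cells washed in cold DPBS and extracted with cold 0.4 M perchloric acid, then neutralized with K2CO3. ATP quantified by reversed-phase C18 HPLC-UV using 50 mM potassium phosphate pH 6.0/MeOH at 0.7 mL/min.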

T47D [8] = assay: Inhibition of cellular respiration in human T47D cells at 0.3 uM in presence of complex 2 substrate succinate; format: functional, cell-based; how it was run: as §2
[9] = target: T1, Hypoxia inducible factors; HIF-1-alpha, HIF-2-alpha (Homo sapiens, UniProt Q16665+Q99814); assay: Inhibition of HIF1-mediated induction of VEGF mRNA expression in hypoxia-stimulated human T47D cells at 0.3 to 3 uM after 16 hrs by RT-PCR analysis; format: cell-based
T47D [10] = assay: Inhibition of cellular respiration in human T47D cells at 1 uM by oxygen consumption assay; format: functional
How it was run: (§4)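 Oxygen consumption of intact T47D cells measured with a Clark-type electrode, in serum-free DMEM/F12 at 30 °C.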

MDA-MB-231 [11] = assay: Antiproliferative activity against human MDA-MB-231 cells assessed as cell viability by SRB assay; format: functional, cell-based; how it was run: as §1
[12] = target: Serine/threonine-protein kinase mTOR (Homo sapiens) (UniProt P42345); assay: Inhibition of mTOR in human T47D cells assessed as eEF2 hyperphosphorylation on Ser 56 at 1 to 10 uM after 30 mins by Western blotting; format: cell-based
How it was run: (§5)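 Cells seeded at 0.8 × 10^6 per well, exposed 30 min at 37 °C, 5% CO2, in DMEM/F12 with 5% FBS. Lysed in modified RIPA (pH 7.6) with protease and phosphatase inhibitors; 40 µg protein run on 4–20% gels, nitrocellulose transfer. Phospho-specific and total eIF2α/eEF2 primaries at 1:1,000, HRP anti-rabbit at 1:2000, chemiluminescence on film.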

T47D [13] = assay: Inhibition of cellular respiration in human T47D cell at 0.03 to 1 uM by oxygen consumption assay; format: functional, cell-based; how it was run: as §4
[14] = target: T1, Hypoxia inducible factors; HIF-1-alpha, HIF-2-alpha; assay: Inhibition of HIF1-mediated induction of VEGF mRNA expression in human T47D cells at 3 uM after 16 hrs by RT-PCR analysis under normoxic condition; format: cell-based
[15] = target: Serine/threonine-protein kinase mTOR (Homo sapiens) (UniProt P42345); assay: Inhibition of mTOR-mediated 4E-BP1 phosphorylation on Thr 37/46 in human T47D cells at 1 to 10 uM after 30 mins by Western blotting; format: cell-based
[16] = target: T1, Hypoxia inducible factors; HIF-1-alpha, HIF-2-alpha; assay: Inhibition of HIF1-mediated induction of cellular VEGF protein in hypoxia-stimulated human T47D cells at 3 uM after 16 hrs by ELISA; format: cell-based
T47D [17] = assay: Reduction in ATP level in human T47D cells by HPLC-UV analysis at 1 uM after 72 hrs; format: functional, cell-based
How it was run: (§6)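 Cells seeded at 5 × 10^5 per well in DMEM/F12 with 10% FBS; after 24 h, half the medium was replaced with serum-free medium containing compound. Cells washed with cold DPBS, extracted with cold 0.4 M perchloric acid, neutralized with K2CO3. Nucleotides quantified by C18 HPLC-UV, 50 mM potassium phosphate pH 6.0/MeOH mobile phase, 0.7 mL/min.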

[18] = target: T1, Hypoxia inducible factors; HIF-1-alpha, HIF-2-alpha; assay: Inhibition of 1, 10-phenanthroline-induced HIF1 activation in human T47D cells after 16 hrs by HRE3-TK-luciferase reporter gene assay; format: cell-based
[19] = target: T1, Hypoxia inducible factors; HIF-1-alpha, HIF-2-alpha; assay: Inhibition of HIF1-mediated induction of secreted VEGF protein in hypoxia-stimulated human T47D cells at 0.3 uM after 16 hrs by ELISA; format: cell-based
[20] = target: Serine/threonine-protein kinase mTOR (Homo sapiens) (UniProt P42345); assay: Inhibition of mTOR-mediated rpS6 phosphorylation on Ser 235/236 in human MDA-MB-231 cells at 1 to 10 uM after 30 mins by Western blotting; format: cell-based
MDA-MB-231 [21] = assay: Reduction in ATP level in human MDA-MB-231 cells at 0.1 to 1 uM after 48 hrs by HPLC-UV analysis; format: functional, cell-based; how it was run: as §6
[22] = target: T1, Hypoxia inducible factors; HIF-1-alpha, HIF-2-alpha; assay: Inhibition of HIF1-mediated induction of Glut-1 mRNA expression in hypoxia-stimulated human T47D cells at 0.3 to 3 uM after 16 hrs by RT-PCR analysis; format: cell-based
[23] = target: T1, Hypoxia inducible factors; HIF-1-alpha, HIF-2-alpha; assay: Inhibition of HIF1-mediated induction of cellular VEGF protein in hypoxia-stimulated human T47D cells at 0.3 uM after 16 hrs by ELISA; format: cell-based
[24] = target: T1, Hypoxia inducible factors; HIF-1-alpha, HIF-2-alpha; assay: Inhibition of HIF1-mediated induction of secreted VEGF protein in hypoxia-stimulated human T47D cells at 3 uM after 16 hrs by ELISA; format: cell-based
T47D [25] = assay: Reduction in ATP level in human T47D cells after 48 hrs by HPLC-UV analysis; format: functional, cell-based; how it was run: as §3
[26] = target: Serine/threonine-protein kinase mTOR (Homo sapiens) (UniProt P42345); assay: Inhibition of mTOR-mediated rpS6 phosphorylation on Ser 235/236 in human T47D cells at 1 to 10 uM after 30 mins by Western blotting; format: cell-based
T47D [27] = assay: Antiproliferative activity against human T47D cells assessed as cell viability at 1 uM after 72 hrs by SRB assay; format: functional; conditions: read-out: Activity
How it was run: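 T47D cells treated for 72 h in parallel with the HPLC ATP time course; viability measured by sulforhodamine B, in which cells are fixed directly in the wells without aspiration or washing, so loosely attached cells are kept.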

[28] = target: Serine/threonine-protein kinase mTOR (Homo sapiens) (UniProt P42345); assay: Inhibition of mTOR in human MDA-MB-231 cells assessed as eIF2alpha hyperphosphorylation on Ser 51 at 1 to 10 uM after 30 mins by Western blotting; format: cell-based; how it was run: as §5
[29] = target: Serine/threonine-protein kinase mTOR (Homo sapiens) (UniProt P42345); assay: Inhibition of mTORC1-mediated eIF4E phosphorylation on Ser 209 in human T47D cells at 1 to 10 uM after 30 mins by Western blotting; format: cell-based

CC(C)CC(=O)O[C@@H]1CC[C@]2(C)[C@H]3CC[C@]45C[C@]4(CC[C@@H]5[C@@H]4C[C@H]([C@@H]5OC5(C)C)OC4O)[C@]3(C)[C@H](O)C[C@H]2C1(C)C (stereo not given in full) [SKIMMIAREPIN A]
inhibition (T47D [1]): inactive | Activity (PC-3): Active | inhibition (T47D [2]): inactive | inhibition (T47D [3]): Active | inhibition (T47D [4]): inactive | Ratio IC50 (T47D [5]): 80 | Activity (T47D [6]): Active | Activity (MDA-MB-231 [7]): Dose-dependent effect | inhibition (T47D [8]): inactive | inhibition [9]: Active | inhibition at 1 µM (T47D [10]): 73% | Activity (MDA-MB-231 [11]): inactive | Activity [12]: Dose-dependent effect | inhibition (T47D [13]): Dose-dependent effect | inhibition [14]: inactive | inhibition [15]: inactive | inhibition [16]: Active | Activity (T47D [17]): Active | IC50 [18]: > 10 µM | inhibition [19]: Active | inhibition [20]: inactive | Activity (MDA-MB-231 [21]): inactive | inhibition [22]: Active | inhibition [23]: Active | inhibition [24]: Active | Activity (T47D [25]): Active | inhibition [26]: inactive | viability at 1 µM (T47D [27]): 50% | Activity [28]: Dose-dependent effect | inhibition [29]: inactive
